Activity calls are given as the source filed them. No cut-off for these calls is given here. Peptide text beside a SMILES is read from it.
Key:
Splicing factor 45 = target: T1, Splicing factor 45 (Homo sapiens, UniProt Q96I25); assay: Binding affinity to His-Z-tagged SPF45 (unknown origin) UHM domain expressed in Escherichia coli BL21 (DE3) cells by ITC analysis
T1 sequence (Q96I25 whole entry): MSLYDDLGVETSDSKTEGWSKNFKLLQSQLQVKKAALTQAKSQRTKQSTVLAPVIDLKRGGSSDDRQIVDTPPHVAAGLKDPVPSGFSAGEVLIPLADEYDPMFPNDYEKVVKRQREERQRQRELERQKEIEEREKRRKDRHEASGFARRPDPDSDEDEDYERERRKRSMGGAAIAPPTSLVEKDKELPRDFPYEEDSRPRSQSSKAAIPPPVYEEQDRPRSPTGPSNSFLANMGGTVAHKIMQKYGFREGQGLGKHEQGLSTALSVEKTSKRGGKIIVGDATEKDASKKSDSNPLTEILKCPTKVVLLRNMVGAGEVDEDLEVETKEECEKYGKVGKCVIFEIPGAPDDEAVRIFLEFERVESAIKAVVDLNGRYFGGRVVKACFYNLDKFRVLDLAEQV
How it was run: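 SPF45 UHM domain expressed in BL21 (DE3) as His-Ztag fusion (0.5 mM IPTG, overnight at 20 °C), then Ni-NTA, TEV cleavage of tag, ion exchange and size exclusion. ITC: 5–20 μM protein in cell titrated with 10-fold concentrated peptide, 1.5 μL injections. One-site binding fit; errors are SD of fitting errors by error propagation.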

Homo sapiens = species on record: Homo sapiens; assay: Selectivity index, ratio of Kd for U2AF65 UHM domain to Kd for His-Z-tagged SPF45 (unknown origin) UHM domain
[1] = target: T2, Splicing factor 45 (Homo sapiens) (UniProt Q96I25); assay: Inhibition of SPF45-mediated splicing in human HeLa nuclear extracts assessed as reduction in complex A formation during spliceosome-assembly at 25 to 500 uM incubated for 20 mins before addition of IgM pre-mRNA as the splicing substrate by agarose gel electrophoresis; type: tissue-based; details: dose 25-500 µM
T2 sequence (whole entry): T1 sequence (Q96I25 whole entry)
How it was run: (§1)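 Peptide added to 25–500 μM final and held 20 min on ice before pre-mRNA. Spliced product normalized to the no-peptide control; SD from two independent experiments. Complex formation read by agarose gel electrophoresis.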

[2] = target: T2, Splicing factor 45 (Homo sapiens); assay: Inhibition of SPF45-mediated splicing in human HeLa nuclear extracts assessed as splicing products formation at 25 to 500 uM incubated for 20 mins before addition of IgM pre-mRNA as the splicing substrate by agarose gel electrophoresis; parameters: scale not given: the % may be the effect or the level left; details: dose 25-500 µM; how it was run: as §1
[3] = target: T2, Splicing factor 45 (Homo sapiens); assay: Inhibition of SPF45-mediated splicing in human HeLa nuclear extracts assessed as reduction in splicing products formation at 500 uM incubated for 20 mins before addition of IgM pre-mRNA as the splicing substrate by agarose gel electrophoresis; how it was run: as §1

Row | Compound | Kd (Splicing factor 45) [nM] | other results
1 | N=C(N)NCCC[C@@H]1NC(=O)[C@H](CO)NC(=O)[C@H](N)CCCCNC(=O)CC[C@H](C(=O)N[C@@H](Cc2ccc(O)cc2)C(=O)O)NC(=O)[C@H](CC(=O)O)NC(=O)[C@H](Cc2c[nH]c3ccccc23)NC1=O | 1850 | 
2 | N=C(N)NCCC[C@@H]1NC(=O)[C@H](CO)NC(=O)[C@H](N)CCCCNC(=O)CC[C@H](C(=O)N[C@@H](Cc2cnc[nH]2)C(=O)O)NC(=O)[C@H](CC(=O)O)NC(=O)[C@H](Cc2c[nH]c3ccccc23)NC1=O | 960 | 
3 | N=C(N)NCCC[C@@H]1NC(=O)[C@H](CO)NC(=O)[C@H](N)CCCCNC(=O)CC[C@H](C(=O)N[C@@H](Cc2c[nH]c3ccccc23)C(=O)O)NC(=O)[C@H](CC(=O)O)NC(=O)[C@H](Cc2c[nH]c3ccccc23)NC1=O | 800 | 
4 | N=C(N)NCCC[C@@H]1NC(=O)[C@H](CO)NC(=O)[C@H](N)CCCCNC(=O)CC[C@H](C(=O)N[C@@H](CCCCN)C(=O)O)NC(=O)[C@H](CC(=O)O)NC(=O)[C@H](Cc2c[nH]c3ccccc23)NC1=O | 180 | inhibition [1]: Active; Activity [2]: 29%; inhibition [3]: Active; Ratio (Homo sapiens): 270
5 | N=C(N)NCCC[C@@H]1NC(=O)[C@H](CO)NC(=O)[C@H](N)CCCCNC(=O)CC[C@H](C(=O)O)NC(=O)[C@H](CC(=O)O)NC(=O)[C@H](Cc2c[nH]c3ccccc23)NC1=O | 1400 | 
6 | N=C(N)NCCC[C@@H]1NC(=O)[C@H](CO)NC(=O)[C@H](N)CCCCNC(=O)CC[C@H](C(=O)NC(CCCCN=C(N)N)C(=O)O)NC(=O)[C@H](CC(=O)O)NC(=O)[C@H](Cc2c[nH]c3ccccc23)NC1=O (some centres undefined) | 750 | 

Further molecules by falling Kd (Splicing factor 45), results first:

Row | Kd (Splicing factor 45) [nM] | Compound | other results
7 | 15700 | N=C(N)NCCC[C@H](NC(=O)[C@H](CO)NC(=O)[C@@H](N)CCCCN)C(=O)N[C@@H](Cc1c[nH]c2ccccc12)C(=O)N[C@@H](CC(=O)O)C(=O)N[C@@H](CCC(=O)O)C(=O)O (H-KSRWDE-OH) | Ratio (Homo sapiens): 9
8 | 1260 | CN1CCCC[C@@H](N)C(=O)N[C@@H](CO)C(=O)N[C@@H](CCCNC(=N)N)C(=O)N[C@@H](Cc2c[nH]c3ccccc23)C(=O)N[C@@H](CC(=O)O)C(=O)N[C@@H](C(=O)N[C@@H](CCCCN)C(=O)O)CCC1=O | 
9 | 510 | N=C(N)NCCC[C@H](NC(=O)[C@H]1CCC(=O)NCCCC[C@@H](N)C(=O)N[C@@H](CO)C(=O)N[C@@H](CCCNC(=N)N)C(=O)N[C@@H](Cc2c[nH]c3ccccc23)C(=O)N[C@@H](CC(=O)O)C(=O)N1)C(=O)O | 

Reference: ChEMBL document CHEMBL4673204, “Rational Design of Cyclic Peptide Inhibitors of U2AF Homology Motif (UHM) Domains To Modulate Pre-mRNA Splicing” (J Med Chem, 2016)
